Here are results for 48 sequences from the EternaBench riboswitch data.

The apparent Kd is a dissociation constant that holds for the conditions of the assay.

The test system of the data set is MS2 coat protein. As to the kind of experiment: apparent Kd, MS2 coat protein; higher = weaker binding; RNA-MaP array; FMN 200 µM where present. In short, it runs like this: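 Apparent Kd: the median of filtered binding-curve fits from single clusters. Designs were transcribed on Illumina sequencing-chip clusters by stalled E. coli RNA polymerase and titrated with SNAP-549-labelled MS2 coat protein from 0.7 or 1.5 nM, doubling to 3 µM, in 100 mM Tris-HCl pH 7.5, 80 mM KCl, 4 mM MgCl2, BSA, DTT, yeast tRNA and Tween-20. Each series ran without and then with constant ligand, and green signal was normalised to red-channel RNA signal and control-cluster median Fmax.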

Where [1] appears, read: designed as: OFF switch for flavin mononucleotide, no ligand.
Setting [2] is: ligand present: flavin mononucleotide, designed as: OFF switch for flavin mononucleotide.
Setting [3] is: designed as: ON switch for flavin mononucleotide, no ligand.
Setting [4] is: ligand present: flavin mononucleotide, designed as: ON switch for flavin mononucleotide.

Consider “CGCACUUAGCGAGGAUAUGUAAAACAUGAGGAUCACCCAUGUGAUUUAGCUCCAAUUUUAAUGACACAGAAGGCGCUUAGUGCG”, for which the “apparent Kd” value turned out to be 22.2 nM under setting [1] and 15.8 nM under setting [2].

Turning to “UUUAAGAAUGAAGGAUAUCUAAAAGUAAUCUUAAGAGAAGGUCAAUAGAACAUGAGGAUCACCCAUGUUAGAAUAGAUGGGUUU”, the “apparent Kd” value is, setting by setting: under setting [1], 96.7 nM; under setting [2], 110 nM. For “ACGUAUCAUGUCAGGAUAUAGCUAGCUACGGCUAGCUAGAAGGGACAUGAGGAUCACCCAUGUCAAAGAUACGU” the same measures were 14 nM and 19 nM. Consider “UUGAAUUGAAACAUGAGGAUCACCCAUGUGUCAUAAUUGACAUAGGAUAUGUAUAUACUUUUAUAAUAGAAGGAUGACGAUACU”, for which the “apparent Kd” value was found to be 15.6 nM under setting [3] and 12.7 nM under setting [4]. Taken in the same sequence, the figures for “CGCUACUACCAGAAGGACAUGAGGAUCACCCAUGUAGGAUAUGGGUUACAAGUACCAGUGUAAAGAAACUACGCUACGUUUGCG” were 47.2 nM and 7.79 nM. Turning to “AUUUAAUUUAAUAAGAUCACAUGAGGAUCACCCAUGUAUAUAUAGGAUAUCAGCUCGAUUAGAGCUGAGAAGGAUAUAUACUAU”, the “apparent Kd” value was 383 nM under setting [1] and 322 nM under setting [2]. “UAAACGUUCUAGAAGGUGCAUUUGUUAAACAAGCAAGGAUAUAGACAUGAGGAUCACCCAUGUCUAUUAGACAUCGGCCUACUU”: the “apparent Kd” value reads like this: under setting [1], 5.75 nM; under setting [2], 5.39 nM. As for “AUAUAGCGAGGAUAUACAUGAGGAUCACCCAUGUGGUAGUAGAUACGGUAGGGCUAGUGUAGAAGGUGUUAUGA”, the “apparent Kd” value amounted to 139 nM under setting [1] and 87.9 nM under setting [2].

For the sequence “UACAUUACUGAGAAGGGAUACAUAUAAUUUUAGUCAGGAUAUCGAUACAGUGCAGCAUGAGGACAUGAGGAUCACCCAUGUAUU”, the “apparent Kd” value reads like this: under setting [3], 24.4 nM; under setting [4], 19.5 nM. Turning to “GCUGGAAAAGGAUAUACAUAACGUGCUUCGGCACGAGAUCUACAUGAGGAUCACCCAUGUAGAAGGUUUCCAGC”, the “apparent Kd” value under setting [1] stood at 14 nM and the “apparent Kd” value under setting [2] worked out at 30.2 nM. As to “GCGCCAUCGUGAGAUGGCGUAACGACAUGAGGAUCACCCAUGUAGGAUAUCGAUUGCUUUGCAGUCGAGAAGGGCAAGGUAAGU”, the “apparent Kd” value runs as follows: under setting [1], 30.7 nM; under setting [2], 38.1 nM. Turning to “CAUGUCCUCACAGGAUAUGCUGGACUUUGUCCAGCAGAAGGGUGAACAUGAGGAUCACCCAUGUAAAGGACAUGUAUAUUUAAU”, the “apparent Kd” value runs as follows: under setting [3], 1080 nM; under setting [4], 84.3 nM. Taken in the same sequence, the figures for “CUGUGUUGCGGGCAGGAUAUGUAUUGGAGUACAUGAGGAUCACCCAUGUGCGGGUGUUUCACCCGACAGAAGGGCCAAUCGCGAC” were 128 nM and 24.5 nM. As for “CCGUUACAUGAGGAUCACCCAUGUGAGGAUAUCGGUGUGACUGGCAGCGUGCGGGACUCGAGAAGGCGCUUGGC”, the “apparent Kd” value reads like this: under setting [1], 48.5 nM; under setting [2], 48.4 nM. For the sequence “UUACCUUAUGAGAAGGCGGUCAUGAAACAUGAUCGAGGAUAUCAUGUAAACAUGAGGAUCACCCAUGUAUGGGUAUUAUGGUAC”, the “apparent Kd” value was 165 nM under setting [3] and 31.8 nM under setting [4]. Turning to “AGGUAACAUGAGGAUCACCCAUGUCAGGAUAUCAUGAAGAGGAGAUUAGAGGAGAGGUUGAGAAGGGACUAUAU”, the “apparent Kd” value is, setting by setting: under setting [1], 76 nM; under setting [2], 57.4 nM. For “GGAGCUCACAUUAACAUGAGGAUCACCCAUGUCUCUAGACAUGAGGAUAUGGAUCCUAAUUGGAUCCAGAAGGCAUGGAGCUCC”, the “apparent Kd” value runs as follows: under setting [3], 1450 nM; under setting [4], 118 nM. For “GUCAUUGACAAGAAGGCAAACAUGAGGAUCACCCAUGUUCUGCAUGUAUAUUGAGGAUAUUGCCAAUGCAUGUGGAUCACCCAA”, the “apparent Kd” value reads like this: under setting [1], 6.92 nM; under setting [2], 11 nM. For the sequence “GCGAGCAUACAGAAGGGAUCGUCGUUGCGGCUGUCAGGAUAUGUAGCUUGGCCUAAACAUGAGGAUCACCCAUGUAUAAUGCUA”, the “apparent Kd” value under setting [3] stood at 66.7 nM and the “apparent Kd” value under setting [4] turned out to be 24.3 nM. “GAGUGACAUGAGGAUCACCCAUGUGAGGAUAUCGGACGGACCAAAUUAACAAUAAAUGCGAGAAGGCACAUCGG”: the “apparent Kd” value under setting [1] stood at 58.5 nM and the “apparent Kd” value under setting [2] is 81.6 nM. “CGGGCGCCGAAGGGCGAAAGCCCACAUGAGGAUCACCCAUGUAGAAGGAGGGAAGAAACCAAAACCUAGGAUAUACAGGCGCCC”: the “apparent Kd” value was found to be 7.9 nM under setting [1] and 10.2 nM under setting [2].

With “GGACCGAGUGUGAGGAUAUGCUGGUCCUUGGAUCAGCAGAAGGCACAUGAGGAUCACCCAUGUGGUGUCGGUCC”, the “apparent Kd” value reads like this: under setting [1], 573 nM; under setting [2], 203 nM.

In the case of “AAGCACAGAGGAUAUACAUGGGUGAUAAAAAAAAUGUAAAAACAUGAGGAUCACCCAUGUAGAAGGCUGUGCAA”, the “apparent Kd” value under setting [1] was found to be 22.6 nM and the “apparent Kd” value under setting [2] was found to be 16.5 nM. “GUGUACAUAUCAGGAUAUCUAUUUCCUACAUGAGGAUCACCCAUGUAGGUGAUCACCCAAGUAAAGGAGAAGGGAUAUGUAUAC”: the “apparent Kd” value under setting [3] was determined as 78.7 nM and the “apparent Kd” value under setting [4] amounted to 24.5 nM.

Turning to “CUUUUGUGAGGAUAUCAGUAGUAAAUAAAUAAAAUUACUAUUGAGAAGGCACAUGAGGAUCACCCAUGUUCCUC”, the “apparent Kd” value is, setting by setting: under setting [1], 34.7 nM; under setting [2], 184 nM. Taken in the same sequence, the figures for “CCAUAAAAGAUCCAAAAUUACAACAUGAGGAUCACCCAUGUGCAGGAUAUCGUGCCAGUGAUGUACGAGAAGGGCAGACUCUGC” were 251 nM and 333 nM. As to “AAAAGUUCAGGAUAUACAUGAGGAUCACCCAUGUAGAAAGGAAGUGUAAAAAAAAAGUGUAGAAGGGAGCAUGA”, the “apparent Kd” value was 31.7 nM under setting [1] and 29.1 nM under setting [2]. For “GAUAGACAUGAGGAUCACCCAUGUGAGGAUAUGCGUACGUUGUCCGUAGGCGACGUGCGCAGAAGGCGCGAGGU” the same measures were 55.9 nM and 88.3 nM.

As for “GAGUGGAGGUAAGGAUAUAUAAUGAUAAUCACAGUAGAAGGUACUAACAUGAGGAUCACCCAUGUAGGACUAUACCAGAGAGGG”, the “apparent Kd” value reads like this: under setting [3], 16.9 nM; under setting [4], 15.3 nM. Taken in the same sequence, the figures for “AAAAAAAAAGUAUAGGAUAUCCGAGUGGUAACAUGAGGAUCACCCAUGUGAAGAAAGGAAGAUGAGGAGAAGGAUACAAAAAAAAA” were 125 nM and 48.5 nM. For “AGCUACGUUUCGUAGCAGCUAGGUGAGGAUAUUCAAUUUUUCACAUGAGGAUCACCCAUGUAUGAAAAGAAGGCGCCUAGAAAG” the same measures were 4.45 nM and 4.04 nM.

“CAUCCGAAUGAGAAGGGUCACAUGAGGAUCACCCAUGUGACCUCAUCGAUGACAGGAUAUCAUGGGUGGCAGUGUAAAGUUGGC”: the “apparent Kd” value runs as follows: under setting [1], 6.6 nM; under setting [2], 7.04 nM.

Turning to “UAUAUAUAGUAAGGAUAUGUAUAUAUUUUAUAAACAGAAGGUACUGACAUGAGGAUCACCCAUGUUUUAGUGUGGGCAUGUAGA”, the “apparent Kd” value by setting is: under setting [1], 72.1 nM; under setting [2], 109 nM. Consider “AUAAAACAUGAGGAUCACCCAUGUCAACAAAGUCGAGGAUAUGGGCAAAUAAAAUAAGAACCAGAAGGCGUAUAAU”, for which the “apparent Kd” value under setting [4] is 94.3 nM. With “GUAGCAUACCGAGGAUAUUCAUACCCGAAAGGGACAUGAGGAUCACCCAUGUGGCGAAAGCCUUGGGAGAAGGCGGAAUGCUAC”, the “apparent Kd” value runs as follows: under setting [3], 580 nM; under setting [4], 24.4 nM. For “AGCAGACGAGGAUAUGAUAAAGAUCACAUGAGGAUCACCCAUGUAGCGUCGAUAGACGCAUCAGAAGGCGUCUGCU”, the “apparent Kd” value runs as follows: under setting [1], 16.1 nM; under setting [2], 16.5 nM.

Consider “CUUGAAUAAGUGAGGAUAUACUGUUAGUAAUGAUUGUAGAAGGUACAUGAGGAUCACCCAUGUUUAUUCUUUAU”, for which the “apparent Kd” value runs as follows: under setting [1], 15.7 nM; under setting [2], 16 nM. Taken in the same sequence, the figures for “CUCCGGCGUGUAGGAUAUGGAUCCGAUUAGGAUCCAGAAGGACAUGAGGAUCACCCAUGUACAUGUAAACAGUCAUCACCGGAU” were 8.57 nM and 37.2 nM.

In the case of “UAACGACACGCAGGAUAUCUAACAUGAGGAUCACCCAUGUCAGAUGACAGGGUCGCUUUACUGGCAGAGAAGGGCGAUCGAUAC”, the “apparent Kd” value under setting [1] stood at 7.44 nM and the “apparent Kd” value under setting [2] was 11.2 nM. For “UGCCUGAGUCGAGGAUAUUAUGGAUCAAUUAAUACAUGAGGAUCACCCAUGUAAUUAAUUUAACAUGAGAAGGCGACUCAGGCU”, the “apparent Kd” value is, setting by setting: under setting [3], 11.3 nM; under setting [4], 8.51 nM.

With “UGAAUGGCAGGAUAUACAUGAGGAUCACCCAUGUUGCUGCUCUAUAUGCCGUCCUUGAGUAGAAGGGUCAUUUA”, the “apparent Kd” value was found to be 19.2 nM under setting [1] and 32.5 nM under setting [2]. In the case of “GGUAGGUUCACAGGAUAUGCUAUCCUUUGGGUAGCAGAAGGGUGAUAACAUGAGGAUCACCCAUGUCCUACCGGGCGUGAGCCC”, the “apparent Kd” value was 1120 nM under setting [3] and 113 nM under setting [4]. For “CAAUAUAGCACAGGAUAUGUCUCGUUUACAUGAGGAUCACCCAUGUCCGAAACAGAAGGGUGACCCGAUAUAGGACGUUGGGUG” the same measures were 121 nM and 28.9 nM.

As to “GCGUAAUAGGUGUAGCUAGUCGUACAAGAAGGGUGGUGAACAUGAGGAUCACCCAUGUGGUCAAUACAGGAUAUUGUUAUACGC”, the “apparent Kd” value runs as follows: under setting [3], 832 nM; under setting [4], 112 nM.

“AAAUACCGGUGAGGAUAUUUAUAAUAGAACUUUAUGAUAUACAUGAGGAUCACCCAUGUUACUUUAAAGAAGGCAUCGGAUAAA”: the “apparent Kd” value under setting [1] turned out to be 18.8 nM and the “apparent Kd” value under setting [2] is 15 nM. In the case of “CGUGCGUAUGUGAGGAUAUGCUGGUCCUUGGCUCGGCAGAAGGCACAUGAGGAUCACCCAUGUGGUGUCGUACU”, the “apparent Kd” value was determined as 69 nM under setting [1] and 179 nM under setting [2]. For the sequence “GCUUGUGAAGGAUAUACUGGAGGCGUGCGAUAGAAGCACGCACAUGAGGAUCACCCAUGUAGAAGGUCAGGCGU”, the “apparent Kd” value under setting [1] came to 36.9 nM and the “apparent Kd” value under setting [2] is 44.5 nM.

On to “UUGCGCUGUCGAGAGGAUAUGCGGUGUUGGACAUGAGGAUCACCCAUGUUUGCGAUAGCUUUACGGUAGAAGGCUCUUCAGCUGC”, for which the “apparent Kd” value under setting [3] worked out at 63.9 nM and the “apparent Kd” value under setting [4] was found to be 35.9 nM.
